Results as given in BindingDB's records for doi:10.1016/j.ejmech.2011.01.008 (University of Lisbon, 2011).

target: Cysteine protease falcipain-3 (Plasmodium falciparum, UniProt Q9NAW4); experiment: Inhibition of Plasmodium falciparum falcipain 3 incubated with compound for 10 mins before addition of 25 uM Z-Leu-Arg-AMC substrate by fluorescence spectrophotometry
Outline: (§1)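 Run at 25 °C in 100 mM sodium acetate pH 6.0 with 5 mM DTT and 0.75% DMSO. Enzyme was preincubated 10 min with compound diluted from DMSO, then Z-Leu-Arg-AMC was added and fluorescence was read immediately. Eight inhibitor concentrations were made by fivefold serial dilution. IC50 was fitted to percent inhibition versus a no-inhibitor control against log concentration.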

Chain of Cysteine protease falcipain-3 (Q9NAW4 1-492): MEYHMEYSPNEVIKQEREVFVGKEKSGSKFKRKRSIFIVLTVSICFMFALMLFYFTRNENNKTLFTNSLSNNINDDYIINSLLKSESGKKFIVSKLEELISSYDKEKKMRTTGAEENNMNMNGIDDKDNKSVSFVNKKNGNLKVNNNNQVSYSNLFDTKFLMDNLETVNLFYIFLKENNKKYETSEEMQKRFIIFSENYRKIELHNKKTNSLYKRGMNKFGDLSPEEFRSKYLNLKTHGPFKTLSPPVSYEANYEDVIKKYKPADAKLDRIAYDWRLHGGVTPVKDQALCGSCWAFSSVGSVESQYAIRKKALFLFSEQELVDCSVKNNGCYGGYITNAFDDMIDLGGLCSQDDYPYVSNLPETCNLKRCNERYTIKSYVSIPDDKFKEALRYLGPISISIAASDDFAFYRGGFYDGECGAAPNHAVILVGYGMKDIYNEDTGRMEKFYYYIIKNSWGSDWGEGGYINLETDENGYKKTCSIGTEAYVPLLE

IC50, > 50 µM:
CC(C)CCNC(=O)[C@H](Cc1ccccc1)N=CC1C(=O)Nc2ccc(Cl)cc21 (stereo partly drawn) [(Z/E)-(S)-2-((5-chloro-2-oxoindolin-3-ylidene)methylamino)-N-isopentyl-3-phenylpropanamide]
CC(C)CCNC(=O)[C@H](CC(C)C)N=CC1C(=O)Nc2ccc(Cl)cc21 (stereo partly drawn) [(Z/E)-(S)-2-((5-chloro-2-oxoindolin-3-ylidene)methylamino)-N-isopentyl-4-methylpentanamide]
CC(C)CCNC(=O)[C@H](CCc1ccccc1)N=CC1C(=O)Nc2c(Cl)cccc21 (stereo partly drawn) [(Z/E)-(S)-2-((7-chloro-2-oxoindolin-3-ylidene)methylamino)-N-isopentyl-4-phenylbutanamide]
CC(C)CCNC(=O)[C@H](CCc1ccccc1)N=CC1C(=O)Nc2ccccc21 (stereo partly drawn) [(Z/E)-(S)-N-isopentyl-2-((2-oxoindolin-3-ylidene)methylamino)-4-phenylbutanamide]
CC(C)CCNC(=O)[C@H](CC(C)C)N=CC1C(=O)N(C)c2ccccc21 (stereo partly drawn) [(Z/E)-(S)-N-isopentyl-4-methyl-2-((1-methyl-2-oxoindolin-3-ylidene)methylamino)pentanamide]
CC(C)CCNC(=O)[C@H](CC(C)C)N=CC1C(=O)Nc2ccccc21 (stereo partly drawn) [(Z/E)-(S)-N-isopentyl-4-methyl-2-((2-oxoindolin-3-ylidene)methylamino)pentanamide]
CC(C)CCNC(=O)CN=CC1C(=O)Nc2ccccc21 (stereo not drawn) [(Z/E)-N-isopentyl-2-((2-oxoindolin-3-ylidene)methylamino)acetamide]

target: T1, Falcipain 2 (Plasmodium falciparum, UniProt Q9N6S8); experiment: Inhibition of Plasmodium falciparum falcipain 2 incubated with compound for 10 mins before addition of 25 uM Z-Leu-Arg-AMC substrate by fluorescence spectrophotometry; outline: as §1
T1 sequence (Q9N6S8 whole entry): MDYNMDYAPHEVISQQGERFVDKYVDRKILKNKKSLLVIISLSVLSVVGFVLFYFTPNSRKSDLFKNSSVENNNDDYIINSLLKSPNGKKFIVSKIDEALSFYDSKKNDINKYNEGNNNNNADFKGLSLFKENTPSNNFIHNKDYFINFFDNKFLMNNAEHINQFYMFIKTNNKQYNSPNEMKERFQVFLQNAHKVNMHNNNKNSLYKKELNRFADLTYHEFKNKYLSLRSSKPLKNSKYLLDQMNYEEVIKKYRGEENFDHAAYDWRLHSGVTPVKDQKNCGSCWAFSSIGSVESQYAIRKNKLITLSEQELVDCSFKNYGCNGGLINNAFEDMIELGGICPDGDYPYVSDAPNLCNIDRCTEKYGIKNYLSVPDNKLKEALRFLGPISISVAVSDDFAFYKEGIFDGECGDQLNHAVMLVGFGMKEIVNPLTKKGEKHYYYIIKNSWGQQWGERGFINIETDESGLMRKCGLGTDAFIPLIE

IC50, > 50 µM:
O=C1Nc2ccccc2C1C=Nc1ccccc1 (stereo not drawn) [3-((phenylamino)methylene)indolin-2-one]
CN1C(=O)C(C=NCCCNc2ccnc3cc(Cl)ccc23)c2ccccc21 (stereo not drawn) [(Z/E)-3-((3-(7-chloroquinolin-4-ylamino)propylamino)methylene)-1-methylindolin-2-one]
O=C1Nc2ccccc2C1C=NCCCNc1ccnc2cc(Cl)ccc12 (stereo not drawn) [(Z/E)-3-((3-(7-chloroquinolin-4-ylamino)propylamino)methylene)indolin-2-one]
O=C1Nc2ccc(Cl)cc2C1C=NCCCNc1ccnc2cc(Cl)ccc12 (stereo not drawn) [(Z/E)-5-chloro-3-((3-(7-chloroquinolin-4-ylamino)propylamino)methylene)indolin-2-one]
O=C1Nc2cc(Cl)ccc2C1C=NCCCNc1ccnc2cc(Cl)ccc12 (stereo not drawn) [(Z/E)-6-chloro-3-((3-(7-chloroquinolin-4-ylamino)propylamino)methylene)indolin-2-one]
O=C1Nc2c(Cl)cccc2C1C=NCCCNc1ccnc2cc(Cl)ccc12 (stereo not drawn) [(Z/E)-7-chloro-3-((3-(7-chloroquinolin-4-ylamino)propylamino)methylene)indolin-2-one]
CC(C)CCNC(=O)[C@H](CC(C)C)N=CC1C(=O)N(C)c2ccccc21 (stereo partly drawn) [(Z/E)-(S)-N-isopentyl-4-methyl-2-((1-methyl-2-oxoindolin-3-ylidene)methylamino)pentanamide]
CC(C)CCNC(=O)[C@H](CC(C)C)N=CC1C(=O)Nc2ccccc21 (stereo partly drawn) [(Z/E)-(S)-N-isopentyl-4-methyl-2-((2-oxoindolin-3-ylidene)methylamino)pentanamide]
CCOC(=O)[C@H](Cc1ccccc1)N=CC1C(=O)Nc2ccccc21 (stereo partly drawn) [(Z/E)-(S)-ethyl 2-((2-oxoindolin-3-ylidene)methylamino)-3-phenylpropanoate]
CC(C)CCNC(=O)CN=CC1C(=O)Nc2ccccc21 (stereo not drawn) [(Z/E)-N-isopentyl-2-((2-oxoindolin-3-ylidene)methylamino)acetamide]
CCOC(=O)CN=CC1C(=O)Nc2ccccc21 (stereo not drawn) [(Z/E)-ethyl 2-((2-oxoindolin-3-ylidene)methylamino)acetate]
